This note sets out measurements from ChEMBL document CHEMBL5113395, “Azetidin-2-one-based small molecules as dual hHDAC6/HDAC8 inhibitors: Investigation of their mechanism of action and impact of dual inhibition profile on cell viability” (Eur J Med Chem, 2022).

The source made the active and inactive calls. The rule behind the calls is not given here.

Data set [1] concerns the target T1, Histone deacetylase 1 (Homo sapiens, UniProt Q13547). Description: Inhibition of recombinant human full length C-terminal FLAG/His-tagged HDAC1 expressed in Sf9 insect cells using ZMAL (Z-(Ac)Lys-AMC as substrate measured after 90 mins by fluorescence plate reader analysis.
For data set [2], the target named is T2, Protein deacetylase HDAC6 (Homo sapiens, UniProt Q9UBN7).
T2 sequence (Q9UBN7 whole entry): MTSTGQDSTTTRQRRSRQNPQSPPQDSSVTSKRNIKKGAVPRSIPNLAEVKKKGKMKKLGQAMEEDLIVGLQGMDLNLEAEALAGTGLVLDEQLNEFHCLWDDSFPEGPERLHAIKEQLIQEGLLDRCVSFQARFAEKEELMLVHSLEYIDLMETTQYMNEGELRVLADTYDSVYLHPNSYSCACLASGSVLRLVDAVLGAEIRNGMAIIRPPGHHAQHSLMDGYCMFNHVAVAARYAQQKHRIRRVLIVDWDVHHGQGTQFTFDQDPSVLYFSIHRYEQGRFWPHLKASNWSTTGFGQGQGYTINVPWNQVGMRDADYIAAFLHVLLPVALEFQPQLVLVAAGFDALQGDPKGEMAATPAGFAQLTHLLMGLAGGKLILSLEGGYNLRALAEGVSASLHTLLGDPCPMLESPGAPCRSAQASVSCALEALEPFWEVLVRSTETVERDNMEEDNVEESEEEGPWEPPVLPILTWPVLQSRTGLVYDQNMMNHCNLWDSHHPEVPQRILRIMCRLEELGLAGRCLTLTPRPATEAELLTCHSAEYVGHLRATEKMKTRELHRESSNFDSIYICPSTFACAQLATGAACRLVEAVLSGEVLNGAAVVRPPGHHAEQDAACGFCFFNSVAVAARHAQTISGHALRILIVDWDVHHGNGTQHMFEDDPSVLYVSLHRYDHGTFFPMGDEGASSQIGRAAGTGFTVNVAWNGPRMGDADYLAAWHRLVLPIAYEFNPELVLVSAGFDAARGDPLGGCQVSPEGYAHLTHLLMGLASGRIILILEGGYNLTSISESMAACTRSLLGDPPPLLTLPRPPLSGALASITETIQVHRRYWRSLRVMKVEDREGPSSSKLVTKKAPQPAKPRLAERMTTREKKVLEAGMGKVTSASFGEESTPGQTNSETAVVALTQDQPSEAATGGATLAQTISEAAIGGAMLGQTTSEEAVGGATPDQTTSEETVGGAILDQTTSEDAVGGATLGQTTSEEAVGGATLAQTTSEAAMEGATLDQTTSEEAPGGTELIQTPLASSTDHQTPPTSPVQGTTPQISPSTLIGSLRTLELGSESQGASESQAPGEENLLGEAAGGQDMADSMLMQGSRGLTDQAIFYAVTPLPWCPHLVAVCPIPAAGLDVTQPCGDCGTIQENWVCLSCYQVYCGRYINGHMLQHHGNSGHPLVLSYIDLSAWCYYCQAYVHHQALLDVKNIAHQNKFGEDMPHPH
Description: Inhibition of recombinant human full length N-terminal GST-tagged HDAC6 expressed in Sf9 cells using ZMAL (Z-(Ac)Lys-AMC as substrate measured after 90 mins by fluorescence plate reader analysis.

Data set [3] deals with T3, Histone deacetylase 8 (Homo sapiens) (UniProt Q9BY41).
T3 sequence (whole entry): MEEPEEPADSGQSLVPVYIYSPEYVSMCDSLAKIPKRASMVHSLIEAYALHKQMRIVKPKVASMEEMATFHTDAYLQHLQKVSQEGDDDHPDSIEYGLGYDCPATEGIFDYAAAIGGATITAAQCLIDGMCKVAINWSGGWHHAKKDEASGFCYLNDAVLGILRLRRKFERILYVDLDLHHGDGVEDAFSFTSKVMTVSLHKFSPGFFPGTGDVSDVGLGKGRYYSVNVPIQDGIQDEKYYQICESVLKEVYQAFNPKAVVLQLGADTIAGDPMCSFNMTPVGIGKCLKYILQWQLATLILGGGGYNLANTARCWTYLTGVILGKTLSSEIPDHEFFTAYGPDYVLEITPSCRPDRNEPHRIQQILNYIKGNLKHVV
Description: Inhibition of recombinant human HDAC8 using FLUOR DE LYS as substrate preincubated for 15 mins followed by substrate addition at 50 uM measured after 1 hrs by fluorescence plate reader analysis relative to control. The settings on record: time 75.0 min. In short, it runs like this: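 Kit recombinant human HDAC8 (0.45 U/reaction) was preincubated 15 min with compound (0.5% DMSO; DMSO-only control). Fluor de Lys substrate was then added at 50 µM final and the reaction ran 1 h at 30 °C. It was quenched with 2 µM TSA in Developer II for a further 1 h at 30 °C, and fluorescence read at ex 370/em 450 nm. IC50 came from nonlinear dose–response fitting.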

Data set [4] can be described thus: Cytotoxicity against mouse NIH3T3 cells assessed as inhibition of cell growth by neutral red uptake assay.
In data set [5] the target is T1, Histone deacetylase 1. Description: Inhibition of recombinant human full length C-terminal FLAG/His-tagged HDAC1 expressed in Sf9 insect cells using ZMAL (Z-(Ac)Lys-AMC as substrate at 50 uM measured after 90 mins by fluorescence plate reader analysis relative to control.
For data set [6], the target named is T1, Histone deacetylase 1. Description: Inhibition of recombinant human full length C-terminal FLAG/His-tagged HDAC1 expressed in Sf9 insect cells using ZMAL (Z-(Ac)Lys-AMC as substrate at 10 uM measured after 90 mins by fluorescence plate reader analysis relative to control.
Data set [7] addresses T1, Histone deacetylase 1. Description: Inhibition of recombinant human full length C-terminal FLAG/His-tagged HDAC1 expressed in Sf9 insect cells using ZMAL (Z-(Ac)Lys-AMC as substrate at 1 uM measured after 90 mins by fluorescence plate reader analysis relative to control.
Data set [8] relates to HCT-116. Briefly: Antiproliferation activity against human HCT-116 cells assessed as reduction in cell viability at 5 to 50 uM measured after 48 hrs by MTT assay. The settings on record: dose 5-50 µM. Type of data set: functional, cell-based. The gist of the method:
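HCT116 cells in DMEM with 10% heat-inactivated FBS were seeded at 3×10^4 cells/well and treated in triplicate at 1, 5, 10 and 50 µM for 24 and 48 h. MTT at 0.5 mg/mL was added for 3 h, formazan was dissolved in DMSO, and absorbance was read at 570 nm.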
For orientation: Tetrazolium dyes change colour on reduction, which living cells bring about.

For data set [9], the system named is U-937. Description: Antiproliferation activity against human U-937 cells assessed as reduction in cell viability at 5 to 50 uM measured after 48 hrs by CCK-8 assay. Type of data set: functional, cell-based. The settings on record: dose 5-50 µM. The gist of the method: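 U937 cells were exposed in triplicate to 1, 5, 10 and 50 µM for 24 and 48 h. CCK-8 (WST-8) reagent was then added, with 3 h further incubation at 37 °C, and absorbance was read at 450 nm to give viability.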

Data set [10] concerns the target T4, Protein deacetylase HDAC6 (Homo sapiens) (UniProt Q9UBN7).
T4 sequence (whole entry): T2 sequence (Q9UBN7 whole entry)
Briefly: Inhibition of recombinant human full length N-terminal GST-tagged HDAC6 expressed in Sf9 cells using ZMAL (Z-(Ac)Lys-AMC as substrate at 50 uM measured after 90 mins by fluorescence plate reader analysis relative to control.

The target of data set [11] is T4, Protein deacetylase HDAC6 (Homo sapiens). Description: Inhibition of recombinant human full length N-terminal GST-tagged HDAC6 expressed in Sf9 cells using ZMAL (Z-(Ac)Lys-AMC as substrate at 10 uM measured after 90 mins by fluorescence plate reader analysis relative to control.
For data set [12] the target is unchanged. Briefly: Inhibition of recombinant human full length N-terminal GST-tagged HDAC6 expressed in Sf9 cells using ZMAL (Z-(Ac)Lys-AMC as substrate at 1 uM measured after 90 mins by fluorescence plate reader analysis relative to control.

T1 sequence (Q13547 whole entry): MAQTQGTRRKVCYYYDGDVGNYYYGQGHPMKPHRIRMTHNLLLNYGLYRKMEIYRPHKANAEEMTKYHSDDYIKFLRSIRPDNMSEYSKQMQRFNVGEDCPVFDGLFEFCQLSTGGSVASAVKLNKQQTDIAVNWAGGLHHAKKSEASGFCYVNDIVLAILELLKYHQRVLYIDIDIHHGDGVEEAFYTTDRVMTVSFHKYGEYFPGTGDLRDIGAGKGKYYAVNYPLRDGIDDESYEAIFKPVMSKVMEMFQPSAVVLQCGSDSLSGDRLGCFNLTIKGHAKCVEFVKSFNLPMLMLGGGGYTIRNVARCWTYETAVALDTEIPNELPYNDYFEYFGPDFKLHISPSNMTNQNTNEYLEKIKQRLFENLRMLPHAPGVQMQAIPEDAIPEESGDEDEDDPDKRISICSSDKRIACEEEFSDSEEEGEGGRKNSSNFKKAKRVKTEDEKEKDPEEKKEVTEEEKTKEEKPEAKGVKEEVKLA

The IC50 is the concentration that gives 50% inhibition. As a reminder, the inhibition is the drop in the measured response relative to a control, in per cent. As usually defined, the CC50 is the concentration at which the toxic effect on the cells reaches its halfway point. `O=C(NO)c1ccc(COC(=O)N2CCC(N3CC(c4ccccc4)(c4ccccc4)C3=O)CC2)cc1`: the IC50 in data set [1] was determined as 4100 nM; in [2], 18.5 nM. Further, the inhibition in data set [3] came out at 13%. Also, the CC50 in [4] stood at 80000 nM.

Consider `O=C(NO)c1ccc(NC(=O)N2CCC(N3C(=O)[C@H](c4ccccc4)[C@H]3c3ccccc3)CC2)cc1` (racemic), for which the concentration for half-maximal inhibition (IC50) stood at 1270 nM in data set [1] and 203 nM in data set [2].

Turning to `O=C(/C=C/c1ccc(C(=O)N2CCC(N3C(=O)[C@H](c4ccccc4)[C@H]3c3ccccc3)CC2)cc1)NO` (racemic), in [2], the IC50 was 168 nM. The inhibition stood at 97.3% in data set [5], 93.4% in data set [6] and 61% in data set [7].

Consider `Cc1cccc(C2CC(=O)N2C2CCN(C(=O)NCc3ccc(C(=O)NO)cc3)CC2)c1` (racemic), for which the IC50 is 3100 nM in data set [1] and 399 nM in data set [2]. The CC50 in data set [4] was determined as 100000 nM.

With `O=C(CCCCCCC(=O)Nc1ccccc1)NO`, the outcome in [8] and in data set [9] was Active.

`O=C(CCc1ccc(C(=O)N2CCC(N3C(=O)[C@H](c4ccccc4)[C@H]3c3ccccc3)CC2)cc1)NO` (racemic): the inhibition worked out at 89.5% in data set [5]; 66.4% in data set [6]; 22.3% in data set [7]; 98.4% in data set [10]; 85.7% in [11]; 35.9% in data set [12].

As to `O=C(NO)c1ccc(CCC(=O)N2CCC(N3C(=O)[C@H](c4ccccc4)[C@H]3c3ccccc3)CC2)cc1` (racemic), the inhibition in data set [5] turned out to be 83.6%; in data set [6], 48.7%; in data set [7] it was 17.2%; in data set [10], 102%; in data set [11], 97.1%; in [12], 69.7%.

As for `COc1ccc(Cn2ccc3ccc(C(=O)NO)cc32)cc1`, the result in data set [8] and in data set [9] was Active.

Take `O=C(NO)c1ccc(CC(=O)N2CCC(N3C(=O)[C@H](c4ccccc4)[C@H]3c3ccccc3)CC2)cc1` (racemic): the IC50 in data set [1] worked out at 5140 nM; in data set [2] it was 121 nM. The CC50 in [4] was 48000 nM.

For the compound `O=C(NO)c1ccc(CNC(=O)N2CCC(N3C(=O)CC3c3cccc(Cl)c3)CC2)cc1` (racemic), the IC50 is 15100 nM in data set [1] and 270 nM in [2].

Take `O=C(Cc1ccc(NC(=O)N2CCC(N3C(=O)[C@H](c4ccccc4)[C@H]3c3ccccc3)CC2)cc1)NO` (racemic): the inhibition in data set [5] turned out to be 82.7%; in data set [6] it was 53.3%; in [7], 23.6%; in data set [10], 103%; in [11], 94.2%; in data set [12] it was 60.2%.

For the compound `O=C(NO)c1ccc(/C=C/C(=O)N2CCC(N3C(=O)[C@H](c4ccccc4)[C@H]3c3ccccc3)CC2)cc1` (racemic), the IC50 in data set [2] turned out to be 130 nM. Also, the inhibition in data set [5] came to 100%; in data set [6], 90.1%; in [7], 49.7%.
